CHT PAM – allosteric activators of human choline transporter CHT. Q9GZV3. CHT-expressing cells, membrane potential dye, choline EC20; stronger effect = higher value; LV-AA mutant CHT in HEK293 cells. B-score at 10 µM. actives 0.49% (n = 310,000). AID 488977;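 active = initial fluorescence not abnormally high and integrated response B-score, plate-corrected, over 3 SD above library mean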
TMEM16A inh – blocks the mouse calcium-activated chloride channel TMEM16A; AID 588511; Q8BHY3; HEK293 TMEM16A/YFP iodide influx fluorescence, ionomycin; normalized B-score (activity score, 25-100; higher = stronger inhibition) at 10 µM; actives 1.2% (n = 310,000);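 active = ratio plate-corrected score three or more library SD toward inhibition, starting fluorescence score within five deviations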;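 note: score derived from kinetic fluorescence span divided by baseline fluorescence per well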
Target sequence (Q8BHY3 whole entry, looked up): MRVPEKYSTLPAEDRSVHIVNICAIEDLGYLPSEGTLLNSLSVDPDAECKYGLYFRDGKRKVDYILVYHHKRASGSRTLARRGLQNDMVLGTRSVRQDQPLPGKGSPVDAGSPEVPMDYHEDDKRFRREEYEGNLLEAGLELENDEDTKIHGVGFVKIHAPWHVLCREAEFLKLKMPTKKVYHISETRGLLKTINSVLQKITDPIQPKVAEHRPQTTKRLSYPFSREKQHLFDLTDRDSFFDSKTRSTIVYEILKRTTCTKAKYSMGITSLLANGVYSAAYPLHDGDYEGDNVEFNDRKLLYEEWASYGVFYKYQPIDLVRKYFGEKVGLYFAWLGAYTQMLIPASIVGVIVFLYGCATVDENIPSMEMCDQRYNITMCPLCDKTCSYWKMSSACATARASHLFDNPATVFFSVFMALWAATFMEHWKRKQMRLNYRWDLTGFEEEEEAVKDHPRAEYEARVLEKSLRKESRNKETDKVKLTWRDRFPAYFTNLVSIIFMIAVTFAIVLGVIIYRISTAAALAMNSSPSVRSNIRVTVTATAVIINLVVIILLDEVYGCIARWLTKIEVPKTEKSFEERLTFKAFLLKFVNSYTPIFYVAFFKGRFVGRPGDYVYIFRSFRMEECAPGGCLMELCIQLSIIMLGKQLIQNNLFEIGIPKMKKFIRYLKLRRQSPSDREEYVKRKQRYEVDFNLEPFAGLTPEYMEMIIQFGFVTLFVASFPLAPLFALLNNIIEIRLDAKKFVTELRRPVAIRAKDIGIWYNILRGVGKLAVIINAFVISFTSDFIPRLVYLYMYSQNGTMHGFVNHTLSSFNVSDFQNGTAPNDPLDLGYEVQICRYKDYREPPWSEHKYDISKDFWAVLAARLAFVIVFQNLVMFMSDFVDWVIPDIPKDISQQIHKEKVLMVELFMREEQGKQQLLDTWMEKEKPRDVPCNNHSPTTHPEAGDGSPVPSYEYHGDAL
IMP-1 inhibitor – inhibitors of Pseudomonas aeruginosa IMP-1 metallo-beta-lactamase; AID 1556; actives 0.45% (n = 290,000); inhibition, % at 5.6 µM; purified IMP-1, nitrocefin hydrolysis, epi-absorbance fluorescence;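 active = inhibition above the mean plus 3 SD of all compounds in the same screening run, cut at about 4.5% in these data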;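 note: 0% = IMP-1 with DMSO and 100% = DMSO wells lacking enzyme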
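assay system = purified recombinant IMP-1 metallo-beta-lactamase enzyme | schedule = 15 min preincubation plus 25 min reaction at 25 °C | signal = Epi-absorbance fluorescence, 480 nm excitation, 530 nm emission | read-out basis = percent inhibition from optical density relative to buffer-blank wells | controls = IMP-1 with DMSO as 0%, enzyme-free DMSO as 100%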
CHT inh – human CHT choline transport inhibition | Q9GZV3 | CHT-expressing cells, membrane potential dye, choline response; stronger effect = lower value | B-score at 10 µM | actives 0.86% (n = 310,000) | AID 488975;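 active = B-score over 3 SD under the library average, and starting fluorescence ratio not unusually high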;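 note: choline stimulus applied at its EC90 after an EC20 pre-addition; B-score computed on integrated fluorescence ratio after choline addition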
VIM-2 inh – inhibitors of Pseudomonas aeruginosa VIM-2 metallo-beta-lactamase. purified VIM-2, nitrocefin hydrolysis, epi-absorbance fluorescence. inhibition, % at 5.6 µM. actives 0.89% (n = 290,000). AID 1527;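 active = inhibition above the mean of all tested compounds plus 3 SD, cutoff set per screening run, cut at about 7.5% in these data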;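 note: red hydrolysis product quenches plate fluorescence so inhibitors raise well fluorescence; 0% = enzyme with DMSO and 100% = DMSO without enzyme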
ANO1 activ – activates or potentiates the mouse TMEM16A chloride channel | Q8BHY3 | HEK293 TMEM16A/YFP-H148Q/I152L, iodide quench fluorescence; stronger effect = lower value | B-score at 10 µM | actives 0.3% (n = 340,000) | AID 623877;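 active = fluorescence-ratio B-score plate-corrected deviation score at least 3 library SD below zero, with starting fluorescence score within 5 deviations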;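 note: channel opened by trigger with iodide after compound preincubation; score built on the fluorescence ratio of max minus min over baseline; more negative score means more quench and so TMEM16A activation or potentiation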
CHT inh conf – confirmation of human choline transporter CHT inhibitors; shares compounds with CHT inh; CHT-expressing cells, choline membrane potential dye; LV-to-AA substituted CHT, HEK293 cells; CHT activity remaining % of control (stronger effect = lower value), % at 10 µM; actives 70% (n = 2,400); AID 493221;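 active = choline transporter activity left, mean of duplicates at 10 µM, below buffer-only control mean minus 3 SD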;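 note: depolarization triggered by choline at its EC90 following an EC20 pre-addition; 0% = hemicholinium-3 full block and 100% = buffer-only control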
HEK293 CHT ctr – CHT inhibitor counter-screen hit in parental HEK293 cells | shares compounds with CHT inh | membrane potential dye, choline response; active = decrease or increase beyond buffer ±3SD | membrane potential ratio readout (active if shifted either direction beyond buffer ±3SD; no single direction) at 10 µM | actives 4% (n = 2,400) | AID 493222;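 note: parental cells lack the transporter so any hit is non-specific; ratio is peak minus trough fluorescence over baseline after EC90 choline challenge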
TMEM16A reconf – re-confirmation of mouse TMEM16A chloride channel inhibitors; actives 39% (n = 2,300); HEK293 TMEM16A/YFP-H148Q, iodide quench fluorescence; ionomycin added to raise cell calcium; inhibition, % at 10 µM; shares compounds with TMEM16A inh;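 active = mean duplicate percent inhibition, scaled so buffer wells are 0 and the reference blocker 100, over three buffer SD above buffer mean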
HEK293 Ca mobil – alters calcium mobilization in TMEM16A HEK293 cells, counter-screen; AID 652231; TMEM16A/YFP HEK293, Fluo4 calcium mobilization; calcium response (% of ionomycin), % at 10 µM; shares compounds with TMEM16A inh; actives 2% (n = 2,300);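 active = duplicate-averaged calcium signal over 20% of the ionomycin maximum, relative to buffer baseline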;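 note: each well's signal is peak minus trough fluorescence divided by its pre-addition baseline; 0% = buffer wells and 100% = ionomycin wells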
Parental YFP cnt – parental YFP-HEK293 iodide quench counter-screen activity; shares compounds with TMEM16A inh; ionomycin; YFP ratio F(max-min)/F0 at 10 µM; 2,300 tested, under 10 active; AID 652233;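 active = yellow fluorescent protein signal ratio exceeding the buffer control mean by over 5 SD of those controls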;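 note: ratio is mean of duplicate wells from kinetic YFP trace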
ClC-1 rat inh – selectivity of TMEM16A inhibitors: inhibition of rat ClC-1 chloride channel; ratio percent, % at 10 µM; CHO ClC-1-YFP, iodide influx fluorescence quench; iodide control reads 0, buffer control 100; shares compounds with TMEM16A inh; 2,300 tested, under 10 active;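 active = duplicate-mean ratio percent above the mean of iodide-only control wells, which defines zero, plus 5 of their SD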;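 note: higher percent means stronger block of ClC-1 iodide influx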
The depositor's hits bear a star; i = inactive; . = no result shown. An excerpt weighted towards active compounds, which were near 3.4% of everything screened.

SMILES	CHT PAM	TMEM16A inh	IMP-1 inhibitor	CHT inh	VIM-2 inh	ANO1 activ	CHT inh conf	HEK293 CHT ctr	TMEM16A reconf	HEK293 Ca mobil	Parental YFP cnt	ClC-1 rat inh
O=C(NNc1ccnc2cc(Cl)ccc12)C1CCCCC1	i	i	-1	i	-2	i	.	.	.	.	.	.
Nc1cc(S(=O)(=O)N2CCCCC2)ccc1Oc1ccc(Cl)cc1	i	100*	0	-9.4*	-1	i	i	i	i	i	-1.1	-14
COc1ccc(C(=O)CSc2[nH]c(=O)cc(C(F)(F)F)c2C#N)cc1	i	25*	-3	-14*	-3	i	45%*	i	22%*	i	-1	-14
CCS(=O)(=O)N1CCC(C(=O)Nc2ccc3c(c2)CCC3)CC1	i	i	-3	i	-3	i	.	.	.	.	.	.
CCOc1ccc(C(=O)CC(C(=O)O)N2CCCCC2)cc1 (configuration not stated)	.	.	.	.	.	i	.	.	.	.	.	.
N#C/C(=N\Nc1ccc(F)cc1)C(=O)C1CC1	i	25*	-2	-6.2*	1	i	50%*	i	26%*	i	-0.82	-14
COc1ccc(CC(=O)OC(C)C(=O)Nc2c(C)n(C)n(-c3ccccc3)c2=O)cc1OC (configuration not stated)	.	.	.	.	.	i	.	.	.	.	.	.
Cc1ccc(C(=O)Nc2ncc([N+](=O)[O-])s2)cc1	i	25*	-6	-5.9*	-2	i	56%*	i	50%*	i	-0.98	-27
CC(C)C[C@@H](CO)N1CCN(Cc2ccccc2)CCC1=O	i	i	0	i	0	i	.	.	.	.	.	.
Cc1ccc(S(=O)(=O)Nc2nc3ccccc3nc2NCc2ccco2)cc1C	i	100*	-2	-5*	4	i	i	i	i	i	-0.97	-15
COc1ccc(C(=O)COC(=O)CN2C(=O)c3ccccc3C2=O)c(OC)c1	i	i	-3	i	-2	i	.	.	.	.	.	.
Cc1ccc(NC(=S)NNC(=O)c2cccc([N+](=O)[O-])c2)cc1Cl	i	25*	-4	-5.7*	-4	i	54%*	i	24%*	i	-1.1	-18
CC(C)c1ccc(NC(=O)c2ccc(NC3=NC4CS(=O)(=O)CC4S3)cc2)cc1 (configuration not stated)	i	i	-3	i	-3	i	.	.	.	.	.	.
Cc1ccc(C2CC2C(=O)NNC(=S)Nc2cccc(Cl)c2)cc1 (configuration not stated)	i	25*	-4	-12*	-4	i	43%*	i	23%*	i	-1	-13
CN1c2ccccc2C(O)=C(C(=S)Nc2ccc(F)c(Cl)c2)S1(=O)=O	i	100*	0	-6.4*	0	i	48%*	i	62%*	i	-1.1	-30
CCN1CCN(CCCNC(=O)c2cc3cc4ccc(OC)cc4nc3o2)CC1	i	i	-2	i	3	i	.	.	.	.	.	.
CCC(C(=O)NCc1ccccc1OC)c1ccccc1 (configuration not stated)	i	i	-5	i	0	i	i	i	.	.	.	.
N#CC(c1ccccc1)c1ccc2c(C(F)(F)F)cc(C(F)(F)F)nc2n1 (configuration not stated)	i	100*	1	-5.5*	-1	i	i	i	42%*	i	-0.84	16
CC(C)(C)NS(=O)(=O)c1cc(C(=O)Nc2sccc2C#N)ccc1Cl	i	i	-3	-5.3*	-1	i	i	i	i	i	-1	-14
O=C(NNC(=S)Nc1ccccc1)c1cc(Br)ccc1Cl	i	25*	-2	-5.8*	-4	i	54%*	i	18%*	i	-1	-8
Oc1ccccc1/C=N/Nc1cc(N2CCCC2)nc(N2CCCC2)n1	i	i	-4	i	-1	i	.	.	.	.	.	.
CCCCn1cnc2cc(C)c(C)cc21	i	i	-3	i	-4	i	.	.	.	.	.	.
CN(Cc1ccccc1)C(=O)COC(=O)c1cc(NS(=O)(=O)c2cccs2)ccc1O	i	25*	-2	-5.8*	-2	i	i	i	i	i	-1.1	-20
Clc1cnc(N/N=C/c2cccs2)c(Cl)c1	i	i	-1	i	-4	i	.	.	.	.	.	.
O=C(C1CCC(CNc2c(N3CCCCC3)c(=O)c2=O)CC1)N1CCCCC1 (configuration not stated)	i	i	.	i	.	i	.	.	.	.	.	.
O=C(O)CSCC(=O)N1CCCN(c2nc3ccc(Cl)cc3s2)CC1	i	i	-1	i	0	i	.	.	.	.	.	.
Cn1c(=O)n(CC(=O)N2CCN(c3nnc(-c4ccccc4)c4ccccc34)CC2)c2ccccc21	i	25*	-1	-5.8*	0	i	i	i	i	i	-1	-8

Screens: PubChem, several laboratories
